Experimental data collected from several papers.
Protocols differ between the studies behind these lines.
Target: Tyrosine-protein kinase Fes/Fps (FES, Homo sapiens, UniProt P07332)

| SMILES | observed | technique | tested at | remaining binding [%] |
| --- | --- | --- | --- | --- |
| FC(F)(F)Oc1cccc(-c2cnc3ccc(-c4ccncc4)nn23)c1 | cell-free assay | competition with immobilised ligand | 5 µM | 84 |
| c1cnn2ncc(-c3ccnc(N4CCC45COC5)n3)c2c1 | binding | – | 1 µM | 95 |
| O=C(NCCCN1CCOCC1)c1ccc(Nc2ncc(Cl)c(-c3ccc(Cl)s3)n2)cc1 | binding | competition with immobilised ligand | 1 µM | 62 |
| C[C@@H](c1ccc(-n2cnc3c(N)ncnc32)cc1)N1CCc2nn(C)c(Cc3ccccc3)c2C1=O | binding | competition with immobilised ligand | 0.1 µM | 89 |
| COc1ccnn2ncc(-c3ccnc(N(C)C)n3)c12 | binding | – | 1 µM | 75 |
| COc1cc(-c2cn(C3CCc4c(F)cccc4N(CC(F)(F)F)C3=O)nn2)ccc1-n1cnc(C)c1 (stereo not shown) | cell-free assay | competition with immobilised ligand | 1 µM | 100 |
| COc1cnc(Nc2cccc(S(N)(=O)=O)c2)nc1N1CCN(c2ccccc2)C(=O)C1 | binding | competition with immobilised ligand | 1 µM | 100 |
| Cc1cnc(Nc2ccc(C(=O)N3CCC(N4CCCC4)CC3)cc2)nc1-c1cc2ccccc2s1 | binding | competition with immobilised ligand | 1 µM | 52 |
| F[C@@H]1CCN(c2nccc(-c3cnn4ncccc34)n2)C1 | binding | – | 1 µM | 77 |
| O=C(NCC1CCOCC1)c1n[nH]cc1NC(=O)c1c(F)cccc1F | binding | competition with immobilised ligand | 1 µM | 100 |
| CCS(=O)(=O)c1cc2cc(C[C@@](O)(CC(C)(C)c3ccc(F)cc3C(N)=O)C(F)(F)F)[nH]c2cn1 | cell-free assay | competition with immobilised ligand | 1 µM | 100 |
| CN(c1nccc(-c2cnn3ncccc23)n1)C1CC1 | binding | – | 1 µM | 100 |
| CCN1CCN(Cc2ccc(C(=O)Nc3ccc(C)c(Oc4ccc5c(c4)CC(=O)N5)c3)cc2C(F)(F)F)CC1 | binding | competition with immobilised ligand | 1 µM | 97 |
| c1cncc(-c2cccc(Nc3nccc(NC4CCCCC4)n3)c2)c1 | binding | competition with immobilised ligand | 10 µM | 80 |
| CN([C@@H]1CCc2c(CC(=O)O)c3ccccc3n2C1)S(=O)(=O)c1ccc(F)cc1 | cell-free assay | competition with immobilised ligand | 1 µM | 79 |
| COc1ncc2cc3ccccc3nc2c1C#N | cell-free assay | competition with immobilised ligand | 5 µM | 100 |
| Cc1nccc(COC(=O)N2C[C@@H]3[C@@H](CNC(=O)c4ccc5[nH]nnc5c4)[C@@H]3C2)n1 | cell-free assay | competition with immobilised ligand | 1 µM | 99 |
| O=C(c1ccc(Nc2ncc(Cl)c(-c3ccc(Cl)s3)n2)cc1)N1CCC(N2CCCC2)CC1 | binding | competition with immobilised ligand | 1 µM | 59 |
| N[C@@H]1CCN(c2nccc(-c3cnn4ncccc34)n2)C1 | binding | – | 1 µM | 100 |
| CN(C)C(=O)Cn1cc(-c2nc([C@@](C)(c3ccc(-c4cnc(N)nc4)cc3)C3CC3)no2)cn1 | cell-free assay | competition with immobilised ligand | 1 µM | 100 |
| C[C@H]1CCN(c2nccc(-c3cnn4ncccc34)n2)C1 | binding | – | 1 µM | 100 |
| COCCOc1nc(-c2ccc(Cl)nc2)nc2c1CN(C(=O)c1ncn3ccccc13)CC2 | cell-free assay | competition with immobilised ligand | 0.1 µM | 100 |
